Results gathered from unrelated publications.
Protocols differ between the studies behind these lines. Converted amounts (≈) assume the structure as drawn.
Organism: Staphylococcus aureus

Compound	test	system	conditions	measurement	result
CO/N=C(\C(=O)N[C@@H]1C(=O)N2C(C(=O)O)=C(CSC(=O)c3ccco3)CS[C@H]12)c1csc(N)n1	microbial killing	ATCC25923	18 h	MBC	2 µg/mL
O=C(O)c1cn(C2CC2)c2cc(N3CCNCC3)c(F)cc2c1=O	microbial growth, disc diffusion	–	100 µg/mL, 24 h	inhibition zone	0 mm
CC(O)CSc1nnc(Cn2cnc3c2c(=O)n(C)c(=O)n3C)n1-c1ccccc1 (stereo not drawn)	microbial growth, disc diffusion	–	25 µg/disc	inhibition zone	12.7 mm
CN[C@H](CC(C)C)C(=O)N[C@H]1C(=O)N[C@@H](CC(N)=O)C(=O)N[C@H]2C(=O)N[C@H]3C(=O)N[C@H](C(=O)N[C@H](C(=O)O)c4cc(O)cc(O)c4-c4cc3ccc4O)[C@H](O)c3ccc(c(Cl)c3)Oc3cc2cc(c3O[C@@H]2O[C@H](CO)[C@@H](O)[C@H](O)[C@H]2O[C@H]2C[C@](C)(N)[C@H](O)[C@H](C)O2)Oc2ccc(cc2Cl)[C@H]1O	microbial killing	ATCC25904	–	MBC	1.95 µg/mL (≈ 1.35 µM)
CN[C@H](CC(C)C)C(=O)N[C@H]1C(=O)N[C@@H](CC(N)=O)C(=O)N[C@H]2C(=O)N[C@H]3C(=O)N[C@H](C(=O)N[C@H](C(=O)O)c4cc(O)cc(O)c4-c4cc3ccc4O)[C@H](O)c3ccc(c(Cl)c3)Oc3cc2cc(c3O[C@@H]2O[C@H](CO)[C@@H](O)[C@H](O)[C@H]2O[C@H]2C[C@](C)(N)[C@H](O)[C@H](C)O2)Oc2ccc(cc2Cl)[C@H]1O	microbial growth	ATCC29213	24 h	IC50	2160 nM
C=C/C=C(\C)CC[C@@H]1C[C@H](O)CC(=O)O1	microbial growth, broth dilution	ATCC6538P	–	MIC	256 µg/mL (≈ 1220 µM)
C[C@H]1COc2c(N3CCN(C)CC3)c(F)cc3c(=O)c(C(=O)O)cn1c23	microbial killing	ATCC25904	–	MBC	0.09 µg/mL (≈ 0.249 µM)
CN[C@H](CC(C)C)C(=O)N[C@H]1C(=O)N[C@@H](CC(N)=O)C(=O)N[C@H]2C(=O)N[C@H]3C(=O)N[C@H](C(=O)N[C@H](C(=O)O)c4cc(O)cc(O)c4-c4cc3ccc4O)[C@H](O)c3ccc(c(Cl)c3)Oc3cc2cc(c3O[C@@H]2O[C@H](CO)[C@@H](O)[C@H](O)[C@H]2O[C@H]2C[C@](C)(N)[C@H](O)[C@H](C)O2)Oc2ccc(cc2Cl)[C@H]1O	microbial killing	ATCC25923	18 h	MBC	2 µg/mL (≈ 1.38 µM)
Cc1ccc(-c2nnc(SCC(C)O)n2-c2ccccc2)cc1 (stereo not drawn)	microbial growth, disc diffusion	–	25 µg/disc	inhibition zone	10 mm
O=c1c(O)c(-c2ccc(O)c(O)c2)oc2cc(O)cc(O)c12	microbial growth	ATCC29213	24 h	IC50	> 100000 nM
CC(O)CSc1nnc(COc2ccc(Cl)cc2Br)n1-c1ccccc1 (stereo not drawn)	microbial growth, disc diffusion	–	25 µg/disc	inhibition zone	19.3 mm
CN(C)[C@@H]1C(O)=C(C(N)=O)C(=O)[C@@]2(O)C(O)=C3C(=O)c4c(O)cccc4[C@@](C)(O)[C@H]3C[C@@H]12	microbial growth, disc diffusion	–	100 µg/mL, 24 h	inhibition zone	25 mm
